The nature of test [1]: Her2 expression decrease, cell viability multiplex – SKBR3 breast tumor cells, AlphaScreen, ATP viability, primary screen (AID 461;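 active = Her2 level under about 52% in both replicate screens, with viability over 70% of control, limit read from the data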;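 as to Her2 level: lower value means less Her2 protein in the cells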;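 as to viability: percent of carrier control wells set as 100% viability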). Particulars: SKBR3 Her2 protein level, 18-24 h, measured here: SKBR3 viability, ATP luminescence, at 10 µM. Background: Alpha assays give light when donor and acceptor beads are brought close together.
Test [2] has as its target Receptor tyrosine-protein kinase erbB-2 (Homo sapiens) (UniProt P04626). The description is as above. Particulars: 18-24 h, at 10 µM, stronger effect = lower value.
The nature of test [3]: reduced viability of SK-BR-3 breast cancer cells – cell-based, 24 h, human, pilot screen (AID 572;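 active = viability at or below 10% of carrier control in both of two separate runs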;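 also: compound exposure lasted between 18 and 24 h rather than exactly 24 h; 100% = carrier-treated control wells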). Particulars: SK-BR-3 viability, CellTiter-Glo luminescence, at 10 µM, stronger effect = lower value. (In ATP-based viability assays light output follows the ATP content of the culture.)
Test [4] in a line: HUVEC growth inhibition – cell-based, human, primary screen (AID 575;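 active = viability at or below 30% in both replicate assays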;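 also: 100% = median of untreated cell wells with 0.1% DMSO on each plate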). Particulars: HUVEC proliferation, CellTiter-Glo luminescence, 72 h; at 10 µM; stronger effect = lower value. In short, it runs like this: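 system = HUVEC primary cells | amount = 1250 cells/well | buffer or medium = supplemented EBM, 2% fetal bovine serum | dosing = single-point 10 µM, DMSO 0.1% final | times = 72 h compound incubation | detection = CTG luminescence | read-out = % viability relative to median vehicle-well signal on each plate | control set = vehicle and MePR control wells | format = collagen-coated 384-well format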

The nature of test [5]: H69AR cell proliferation blockers – human, duplicate replicates, primary screen (AID 580;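 active = viability at or under a set limit in both replicates, limit being median viability minus 3 SD, cut at about 48% in these data, passing the limit was not always enough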;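 also: 100% = mean luminescence of untreated wells and 0% = no signal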). Particulars: H69AR lung tumor cells viability, ATP luminescence, 72 h; at 10 µM; stronger effect = lower value.
Test [6] can be described thus: MRP1 drug-resistance reversers in H69AR cells – cell-based, doxorubicin co-treatment, pilot screen (AID 601;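 active = viability loss from added drug above about 55%, and viability with drug at most 40%, in both replicates, limit read from the data, passing the limit was not always enough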). Particulars: CellTiter-Glo, 72 h, at 10 µM; for differential viability (reversal): stronger effect = higher value.
The nature of test [7]: yeast transport mutant growth inhibition pilot in 384-well plates, post-Golgi transport modulator project (AID 636; in the data active = inhibition above about 31%). Particulars: absorbance 615 nm, about 18 h, stronger effect = higher value.
Test [8] can be described thus: growth suppression of yeast trafficking mutant, preliminary HTS, modulators of trafficking downstream of Golgi apparatus project, 1536-format plate, OD 615 nm (AID 637). Particulars: yeast transport mutant growth, absorbance 615 nm, 18 h; stronger effect = higher value.
Setting [9] is: H69AR cells + 2 uM doxorubicin, measured here: viability with 2 uM doxorubicin, stronger effect = lower value.
The mark [10] stands for this setting: H69AR cells, compound alone cytotoxicity.

Activity calls are given as the source filed them. Rule as the data show it, unless noted: active = inhibition above about 30%; inactive = the rest.

The results in this text go back to PubChem BioAssay.

Chain of Receptor tyrosine-protein kinase erbB-2 (Homo sapiens) (P04626 whole entry, looked up): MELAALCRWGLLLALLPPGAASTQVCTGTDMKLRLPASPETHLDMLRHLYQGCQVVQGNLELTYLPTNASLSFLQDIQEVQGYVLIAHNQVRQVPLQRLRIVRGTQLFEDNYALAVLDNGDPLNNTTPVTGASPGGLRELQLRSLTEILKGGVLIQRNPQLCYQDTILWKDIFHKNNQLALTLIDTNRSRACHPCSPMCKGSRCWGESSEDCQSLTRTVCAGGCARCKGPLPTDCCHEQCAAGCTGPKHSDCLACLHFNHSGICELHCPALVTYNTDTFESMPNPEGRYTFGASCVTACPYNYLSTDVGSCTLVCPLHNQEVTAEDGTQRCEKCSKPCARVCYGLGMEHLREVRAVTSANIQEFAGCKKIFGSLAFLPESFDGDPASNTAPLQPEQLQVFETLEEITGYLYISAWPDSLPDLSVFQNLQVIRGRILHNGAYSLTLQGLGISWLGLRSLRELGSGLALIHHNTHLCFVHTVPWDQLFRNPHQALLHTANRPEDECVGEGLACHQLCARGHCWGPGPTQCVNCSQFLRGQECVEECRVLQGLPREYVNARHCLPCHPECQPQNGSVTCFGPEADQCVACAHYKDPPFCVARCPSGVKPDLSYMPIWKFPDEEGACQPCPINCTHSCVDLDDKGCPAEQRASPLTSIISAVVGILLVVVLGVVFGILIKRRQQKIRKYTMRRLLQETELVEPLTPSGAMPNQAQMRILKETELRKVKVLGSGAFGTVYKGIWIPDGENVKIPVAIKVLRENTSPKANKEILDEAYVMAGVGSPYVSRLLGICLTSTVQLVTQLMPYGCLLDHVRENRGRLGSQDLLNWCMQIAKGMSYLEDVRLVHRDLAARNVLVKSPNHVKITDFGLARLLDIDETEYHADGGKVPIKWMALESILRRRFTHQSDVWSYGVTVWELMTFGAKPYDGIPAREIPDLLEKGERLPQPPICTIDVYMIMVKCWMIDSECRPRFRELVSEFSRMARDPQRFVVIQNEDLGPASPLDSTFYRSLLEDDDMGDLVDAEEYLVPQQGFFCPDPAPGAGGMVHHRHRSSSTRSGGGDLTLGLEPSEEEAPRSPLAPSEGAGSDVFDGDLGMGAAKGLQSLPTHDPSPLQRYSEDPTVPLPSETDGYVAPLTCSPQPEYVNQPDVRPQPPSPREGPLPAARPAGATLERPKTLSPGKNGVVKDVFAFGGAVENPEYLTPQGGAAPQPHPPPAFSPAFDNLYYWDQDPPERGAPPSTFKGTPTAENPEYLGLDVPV

Broadly, the viability is a read-out of living cells in per cent, often relative to untreated cells. As a reminder, the inhibition is the change of the read-out against control, counted positive when it falls. `CCN(CC)CCCNC(=O)c1nn(-c2ccc(OC)cc2OC)c(=O)c2ccccc12`: the viability in test [1] is 97%; in test [3] it was 97% (inactive); in test [4] it was 72.3% (inactive); in test [5], 96.1% (inactive); in test [6] (setting [9]) it was 97%; in test [6] (setting [10]), 96.1%. In test [2], the Her2 level was 103% (inactive). Further, the differential viability (reversal) in test [6] (H69AR cells + 2 uM doxorubicin) was -0.935% (inactive). Further, the inhibition in test [7] was -2.57% (inactive); in test [8], -7.46% (inactive).

For the molecule `COc1c(Br)cc2c(C)c(C(=O)O)oc2c1Br`, the viability in test [1] is 104%; in test [3], 104% (inactive); in test [4], 84.2% (inactive); in test [5], 94.2% (inactive); in test [6] (setting [9]), 89.3%; in test [6] (setting [10]), 94.2%. In addition, the Her2 level in test [2] is 102% (inactive). For the same molecule, in test [6] (H69AR cells + 2 uM doxorubicin), the differential viability (reversal) is 4.95% (inactive). The values for the inhibition in test [7] and in test [8] were 1.82% (inactive) and -4.59% (inactive), respectively.

With `CCOc1ccccc1-c1nc(-c2ccc(NC(=O)Cc3ccccc3OC)cc2)no1`, the viability in test [1] is 90.5%; in test [3], 90.5% (inactive); in test [4], 75.3% (inactive); in test [5], 88.6% (inactive); in test [6] (setting [9]), 83.3%; in test [6] (setting [10]), 88.6%. In test [2], the Her2 level is 114% (inactive). Further, the differential viability (reversal) in test [6] (H69AR cells + 2 uM doxorubicin) was 5.33% (inactive). In addition, the inhibition was 0.93% (inactive) in test [7] and -5.81% (inactive) in test [8].

`O=C(C1CC1(c1ccccc1)c1ccccc1)N1CCOCC1` (stereo not given): the viability in test [1] was 112%; in test [3], 112% (inactive); in test [4], 99.3% (inactive); in test [5] it was 98.8% (inactive); in test [6] (setting [9]), 87.3%; in test [6] (setting [10]), 98.8%. Further, the Her2 level in test [2] was 106% (inactive). Also, in test [6] (H69AR cells + 2 uM doxorubicin), the differential viability (reversal) is 11.4% (inactive). The inhibition in test [7] was -5.6% (inactive); in test [8], 1.45% (inactive).

On to `O=C(CN(Cc1ccco1)C(=O)CNS(=O)(=O)c1ccc(F)cc1)NCCc1ccccc1`, for which the viability in test [1] is 78%; in test [3], 78% (inactive); in test [4] it was 85.8% (inactive); in test [5] it was 91.9% (inactive); in test [6] (setting [9]) it was 91%; in test [6] (setting [10]) it was 91.9%. Further, in test [2], the Her2 level was 91.5% (inactive). In addition, the differential viability (reversal) in test [6] (H69AR cells + 2 uM doxorubicin) was 0.9% (inactive). Moreover, the figures for the inhibition in test [7] and in test [8] were -6.35% (inactive) and -2.79% (inactive), respectively.

As to `CC(=O)N1C(=O)C2(Nc3ccccc3N2)c2ccccc21`, the viability is 110% in test [1]; 110% (inactive) in test [3]; 104% (inactive) in test [4]; 97.6% (inactive) in test [5]; 88.1% in test [6] (setting [9]); 97.6% in test [6] (setting [10]). The Her2 level in test [2] is 95.5% (inactive). In addition, the differential viability (reversal) in test [6] (H69AR cells + 2 uM doxorubicin) was 9.47% (inactive). Further, the figures for the inhibition in test [7] and in test [8] were -7.16% (inactive) and -9.5% (inactive), respectively.

For `CC(C)Cn1c(N)c(C(=O)COC(=O)c2ccc3c(c2)OCCO3)c(=O)n(C)c1=O`, the viability is 87% in test [1]; 87% (inactive) in test [3]; 71.3% (inactive) in test [4]; 91.8% (inactive) in test [5]; 98.6% in test [6] (setting [9]); 91.8% in test [6] (setting [10]). Moreover, the Her2 level in test [2] was 102% (inactive). Moreover, the differential viability (reversal) in test [6] (H69AR cells + 2 uM doxorubicin) was -6.76% (inactive). Besides, the inhibition is -4.46% (inactive) in test [7] and 0.16% (inactive) in test [8].

For the molecule `O=C(c1ccc2c(c1)[nH]c(=S)n1c3ccccc3nc21)N1CCN(c2ncccn2)CC1`, the viability in test [1] is 100%; in test [3], 100% (inactive); in test [4] it was 88.7% (inactive); in test [5], 96.3% (inactive); in test [6] (setting [9]), 90.8%; in test [6] (setting [10]), 96.3%. In test [2], the Her2 level was 82% (inactive). In addition, the differential viability (reversal) in test [6] (H69AR cells + 2 uM doxorubicin) is 5.5% (inactive). Also, the inhibition is -3.95% (inactive) in test [7] and 3.67% (inactive) in test [8].

Regarding `COc1ccc(CC(=O)Nc2c3c(nn2-c2cccc(Cl)c2)CS(=O)(=O)C3)cc1`, the viability in test [1] is 84.5%; in test [3], 84.5% (inactive); in test [4], 104% (inactive); in test [5] it was 90.2% (inactive); in test [6] (setting [9]) it was 89.1%; in test [6] (setting [10]), 90.2%. Moreover, the Her2 level in test [2] is 89% (inactive). Further, in test [6] (H69AR cells + 2 uM doxorubicin), the differential viability (reversal) is 1.1% (inactive). In addition, the inhibition in test [7] is -6.8% (inactive); in test [8], 3.06% (inactive).

`COC(=O)C(C)Sc1nc2c(c(=O)n(C)c(=O)n2C)n1Cc1cccc(C)c1` (stereo not given): the viability in test [1] is 97.5%; in test [3], 97.5% (inactive); in test [4] it was 79.7% (inactive); in test [5], 91.5% (inactive); in test [6] (setting [9]) it was 82.8%; in test [6] (setting [10]), 91.5%. For the same molecule, the Her2 level in test [2] is 86.5% (inactive). Also, in test [6] (H69AR cells + 2 uM doxorubicin), the differential viability (reversal) is 8.71% (inactive). For the same molecule, the inhibition is -0.26% (inactive) in test [7] and -0.32% (inactive) in test [8].

As to `O=C(/C=C1\NC2(CCCC2)Cc2ccccc21)N1CCOCC1`, the viability in test [1] was 101%; in test [3], 101% (inactive); in test [4], 98.2% (inactive); in test [5], 102% (inactive); in test [6] (setting [9]), 85%; in test [6] (setting [10]) it was 102%. Further, in test [2], the Her2 level was 85% (inactive). Moreover, the differential viability (reversal) in test [6] (H69AR cells + 2 uM doxorubicin) was 17.3% (inactive). The figures for the inhibition in test [7] and in test [8] were -7.12% (inactive) and -3.49% (inactive), respectively.

As to `COc1cccc(CNC(=O)C2CCN(c3cnccn3)CC2)c1`, the viability in test [1] is 87.5%; in test [3], 87.5% (inactive); in test [4] it was 88.4% (inactive); in test [5], 96.2% (inactive); in test [6] (setting [9]) it was 87.3%; in test [6] (setting [10]), 96.2%. The Her2 level in test [2] is 118% (inactive). Also, in test [6] (H69AR cells + 2 uM doxorubicin), the differential viability (reversal) is 8.93% (inactive). In addition, the inhibition was -4.67% (inactive) in test [7] and 16.8% (inactive) in test [8].

As to `CC(=O)Nc1ccc(OC(=O)c2cccnc2)cc1`, the viability in test [1] is 111%; in test [3], 111% (inactive); in test [4], 116% (inactive); in test [5] it was 99.9% (inactive); in test [6] (setting [9]), 84.9%; in test [6] (setting [10]), 99.9%. Besides, the Her2 level in test [2] is 116% (inactive). Besides, in test [6] (H69AR cells + 2 uM doxorubicin), the differential viability (reversal) is 15.1% (inactive). In addition, the inhibition in test [7] is -7.57% (inactive); in test [8], -3.17% (inactive).

For the molecule `O=C(c1ccco1)N1CCN(c2cccc(Cl)c2)CC1`, the viability is 101% in test [1]; 101% (inactive) in test [3]; 88.1% (inactive) in test [4]; 97.9% (inactive) in test [5]; 92.7% in test [6] (setting [9]); 97.9% in test [6] (setting [10]). In addition, the Her2 level in test [2] was 103% (inactive). The differential viability (reversal) in test [6] (H69AR cells + 2 uM doxorubicin) was 5.25% (inactive). The inhibition is -0.93% (inactive) in test [7] and -9.68% (inactive) in test [8].
